Assay type in all cases: functional
Experiment [1] concerns Escherichia coli. The experiment is described as follows: Bactericidal activity against Escherichia coli ATCC 25922 preincubated 16 to 20 hrs followed by subculturing and measured after over night. An outline of the steps: (§1)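 MBC by CLSI broth microdilution on the same strain panel: S. aureus ATCC 43300, ATCC 29213, clinical isolates AD3 and 144, E. coli ATCC 25922; ATCC 43300 served as QC strain.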

Experiment [2] concerns Staphylococcus aureus. The experiment is described as follows: Antibacterial activity against methicillin-resistant Staphylococcus aureus ATCC 43300 after 24 hrs by CLSI based broth micro dilution method. Summed up: (§2)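 Broth microdilution run per CLSI. MRSA ATCC 43300 served as the QC strain, with the CLSI QC range as reference. S. aureus AD3 and 144 are clinical isolates from Guangdong Province. Pleuromutilin and tiamulin were run as reference drugs.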

Experiment [3] deals with Staphylococcus aureus. The experiment is described as follows: Antibacterial activity against Staphylococcus aureus AD3 after 24 hrs by CLSI based broth micro dilution method. Summed up:
(§3)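 CLSI broth microdilution MIC against S. aureus ATCC 43300 (MRSA), ATCC 29213, clinical isolates AD3 and 144 (Guangdong Province), and E. coli ATCC 25922; ATCC 43300 served as QC strain, with the CLSI quality control range as reference.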

Experiment [4] has as its system Staphylococcus aureus. The experiment is described as follows: Bactericidal activity against Staphylococcus aureus 144 preincubated 16 to 20 hrs followed by subculturing and measured after over night. An outline of the steps: as §1
Experiment [5] concerns Staphylococcus aureus. The experiment is described as follows: Antibacterial activity against Staphylococcus aureus ATCC 29213 after 24 hrs by CLSI based broth micro dilution method. An outline of the steps: as §2
Experiment [6] is described as follows: Ratio of MBC for bactericidal activity against methicillin-resistant Staphylococcus aureus ATCC 43300 to MIC for antibacterial activity against methicillin-resistant Staphylococcus aureus ATCC 4330.
Experiment [7] has as its system Staphylococcus aureus. The experiment is described as follows: Bactericidal activity against methicillin-resistant Staphylococcus aureus ATCC 43300 preincubated 16 to 20 hrs followed by subculturing and measured after over night. Summed up: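 MBC determined by the CLSI broth microdilution method against MRSA ATCC 43300, with ATCC 43300 also serving as the QC strain. Pleuromutilin and tiamulin were reference drugs.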

The test system of experiment [8] is Staphylococcus aureus. The experiment is described as follows: Bactericidal activity against Staphylococcus aureus AD3 preincubated 16 to 20 hrs followed by subculturing and measured after over night. Summed up: as §1
Experiment [9] concerns Escherichia coli. As to the kind of experiment: Antibacterial activity against Escherichia coli ATCC 25922 after 24 hrs by CLSI based broth micro dilution method. Summed up: as §3
Experiment [10] deals with Staphylococcus aureus. The experiment is described as follows: Bactericidal activity against Staphylococcus aureus ATCC 29213 preincubated 16 to 20 hrs followed by subculturing and measured after over night. Summed up: as §1
Experiment [11] concerns Staphylococcus aureus. As to the kind of experiment: Antibacterial activity against Staphylococcus aureus 144 after 24 hrs by CLSI based broth micro dilution method. Summed up:
as §2

In brackets after ≈: the same amount, converted by molar mass. A value given as a limit tells only on which side of the number the result lay.

For `C=C[C@]1(C)C[C@@H](OC(=O)CSc2ccccc2NC(=O)Cn2cc(CN3CCN(c4ccc(O)cc4)CC3)nn2)[C@]2(C)[C@H](C)CC[C@]3(CCC(=O)[C@H]32)[C@@H](C)[C@@H]1O`, the MBC in the experiment with Escherichia coli [1] was above 32 µg/mL; against Staphylococcus aureus [4], 8 µg/mL (≈ 10.2 µM); against Staphylococcus aureus [7], 4 µg/mL (≈ 5.1 µM); in the experiment with Staphylococcus aureus [8], 4 µg/mL (≈ 5.1 µM); against Staphylococcus aureus [10] it was 4 µg/mL (≈ 5.1 µM). The MIC in the experiment on Staphylococcus aureus [2] is 2 µg/mL (≈ 2.55 µM); against Staphylococcus aureus [3] it was 2 µg/mL (≈ 2.55 µM); with Staphylococcus aureus [5] it was 2 µg/mL (≈ 2.55 µM); in the experiment on Escherichia coli [9], above 32 µg/mL; with Staphylococcus aureus [11] it was 2 µg/mL (≈ 2.55 µM). In addition, the Ratio in experiment [6] came out at 1.

Take `C=C[C@]1(C)C[C@@H](OC(=O)CSc2ccccc2NC(=O)Cn2cc(CN3CCN(c4ccccc4F)CC3)nn2)[C@]2(C)[C@H](C)CC[C@]3(CCC(=O)[C@H]32)[C@@H](C)[C@@H]1O`: the minimum bactericidal concentration (MBC) against Escherichia coli [1] is above 32 µg/mL; with Staphylococcus aureus [4], 1 µg/mL (≈ 1.27 µM); in the experiment on Staphylococcus aureus [7], 2 µg/mL (≈ 2.54 µM); against Staphylococcus aureus [8], 1 µg/mL (≈ 1.27 µM); against Staphylococcus aureus [10], 1 µg/mL (≈ 1.27 µM). Moreover, the MIC against Staphylococcus aureus [2] is 1 µg/mL (≈ 1.27 µM); in the experiment on Staphylococcus aureus [3], 0.5 µg/mL (≈ 0.635 µM); against Staphylococcus aureus [5], 0.5 µg/mL (≈ 0.635 µM); in the experiment on Escherichia coli [9] it was above 32 µg/mL; with Staphylococcus aureus [11] it was 1 µg/mL (≈ 1.27 µM). Moreover, the Ratio in experiment [6] was 1.

Regarding `C=C[C@]1(C)C[C@@H](OC(=O)CSc2ccccc2NC(=O)Cn2cc(CN3CCN(c4cccc(O)c4)CC3)nn2)[C@]2(C)[C@H](C)CC[C@]3(CCC(=O)[C@H]32)[C@@H](C)[C@@H]1O`, the MBC with Escherichia coli [1] is above 32 µg/mL; in the experiment with Staphylococcus aureus [4], 1 µg/mL (≈ 1.27 µM); in the experiment with Staphylococcus aureus [7], 0.5 µg/mL (≈ 0.637 µM); against Staphylococcus aureus [8], 0.5 µg/mL (≈ 0.637 µM); in the experiment on Staphylococcus aureus [10] it was 0.5 µg/mL (≈ 0.637 µM). The minimal inhibitory concentration (MIC) in the experiment with Staphylococcus aureus [2] was 0.25 µg/mL (≈ 0.318 µM); in the experiment on Staphylococcus aureus [3], 0.25 µg/mL (≈ 0.318 µM); in the experiment on Staphylococcus aureus [5], 0.25 µg/mL (≈ 0.318 µM); in the experiment with Escherichia coli [9], above 32 µg/mL; with Staphylococcus aureus [11] it was 0.5 µg/mL (≈ 0.637 µM). In addition, the Ratio in experiment [6] was 1.

`C=C[C@]1(C)C[C@@H](OC(=O)CSc2ccccc2NC(=O)Cn2cc(CN3CCOCC3)nn2)[C@]2(C)[C@H](C)CC[C@]3(CCC(=O)[C@H]32)[C@@H](C)[C@@H]1O`: the MBC against Escherichia coli [1] was above 32 µg/mL; in the experiment on Staphylococcus aureus [4], 1 µg/mL (≈ 1.44 µM); with Staphylococcus aureus [7], 1 µg/mL (≈ 1.44 µM); in the experiment with Staphylococcus aureus [8] it was 2 µg/mL (≈ 2.88 µM); with Staphylococcus aureus [10], 0.5 µg/mL (≈ 0.721 µM). The MIC in the experiment on Staphylococcus aureus [2] is 0.5 µg/mL (≈ 0.721 µM); in the experiment on Staphylococcus aureus [3], 1 µg/mL (≈ 1.44 µM); with Staphylococcus aureus [5] it was 0.5 µg/mL (≈ 0.721 µM); in the experiment on Escherichia coli [9], above 32 µg/mL; against Staphylococcus aureus [11], 1 µg/mL (≈ 1.44 µM). For the same compound, in [6], the Ratio came out at 1.

On to `C=C[C@]1(C)C[C@@H](OC(=O)CSc2ccccc2NC(=O)Cn2cc(CN3CCN(c4cccc(Cl)c4)CC3)nn2)[C@]2(C)[C@H](C)CC[C@]3(CCC(=O)[C@H]32)[C@@H](C)[C@@H]1O`, for which the MBC against Escherichia coli [1] is above 32 µg/mL; in the experiment with Staphylococcus aureus [4] it was 4 µg/mL (≈ 4.98 µM); in the experiment on Staphylococcus aureus [7] it was 4 µg/mL (≈ 4.98 µM); with Staphylococcus aureus [8], 2 µg/mL (≈ 2.49 µM); in the experiment on Staphylococcus aureus [10] it was 1 µg/mL (≈ 1.24 µM). The minimum inhibitory concentration (MIC) was 2 µg/mL (≈ 2.49 µM) with Staphylococcus aureus [2]; 2 µg/mL (≈ 2.49 µM) in the experiment on Staphylococcus aureus [3]; 1 µg/mL (≈ 1.24 µM) in the experiment with Staphylococcus aureus [5]; above 32 µg/mL against Escherichia coli [9]; 2 µg/mL (≈ 2.49 µM) against Staphylococcus aureus [11]. Moreover, in experiment [6], the Ratio is 1.

Consider `C=C[C@]1(C)C[C@@H](OC(=O)CSc2ccccc2NC(=O)Cn2cc(CN3CCCC(CO)C3)nn2)[C@]2(C)[C@H](C)CC[C@]3(CCC(=O)[C@H]32)[C@@H](C)[C@@H]1O` (some centres undefined), for which the MBC in the experiment on Escherichia coli [1] was above 32 µg/mL; in the experiment with Staphylococcus aureus [4], 0.5 µg/mL (≈ 0.693 µM); against Staphylococcus aureus [7], 0.5 µg/mL (≈ 0.693 µM); with Staphylococcus aureus [8] it was 1 µg/mL (≈ 1.39 µM); in the experiment on Staphylococcus aureus [10], 0.5 µg/mL (≈ 0.693 µM). Besides, the MIC is 0.5 µg/mL (≈ 0.693 µM) against Staphylococcus aureus [2]; 0.5 µg/mL (≈ 0.693 µM) with Staphylococcus aureus [3]; 0.5 µg/mL (≈ 0.693 µM) in the experiment with Staphylococcus aureus [5]; above 32 µg/mL with Escherichia coli [9]; 0.5 µg/mL (≈ 0.693 µM) in the experiment with Staphylococcus aureus [11]. Further, the Ratio in [6] is on record as 1.

Consider `C=C[C@]1(C)C[C@@H](OC(=O)CO)[C@]2(C)[C@H](C)CC[C@]3(CCC(=O)[C@H]32)[C@@H](C)[C@@H]1O` [PLEUROMULIN], for which the MIC is 2 µg/mL (≈ 5.28 µM) with Staphylococcus aureus [2], 2 µg/mL (≈ 5.28 µM) against Staphylococcus aureus [3], 1 µg/mL (≈ 2.64 µM) against Staphylococcus aureus [5] and 2 µg/mL (≈ 5.28 µM) against Staphylococcus aureus [11]. Besides, the MBC in the experiment on Staphylococcus aureus [4] is 4 µg/mL (≈ 10.6 µM); against Staphylococcus aureus [7] it was 4 µg/mL (≈ 10.6 µM); in the experiment with Staphylococcus aureus [8] it was 4 µg/mL (≈ 10.6 µM); in the experiment on Staphylococcus aureus [10], 2 µg/mL (≈ 5.28 µM).

What is called MBC is the smallest concentration meeting the test's criterion for killing. Higher therefore signals weaker bactericidal potency. Broadly, the MIC is the lowest concentration found to suppress growth.

These data come from ChEMBL document CHEMBL4765405, “Design, synthesis and biological activities of novel pleuromutilin derivatives with a substituted triazole moiety as potent antibacterial agents” (Eur J Med Chem, 2020).
